# Assay results taken from ChEMBL document CHEMBL4725336, “Anti-cancer potential of (1,2-dihydronaphtho[2,1-b]furan-2-yl)methanone derivatives” (Bioorg Med Chem Lett, 2020).
# Active and inactive are the calls of the source. The calls are words filed in the database; no cut-off is given here.
# Experiments:
# [1] = test system: MDA-MB-468; assay: Induction of mitochondrial membrane potential loss in human MDA-MB-468 cells by JC-1 staining based analysis; format: functional, cell-based; settings: dose microM 10-30
# How it was run: (§1)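 Cells were given 10, 20 and 30 μM and stained with JC-1. Mitochondrial membrane potential change was read as the shift from red to green fluorescence, i.e. the red/green ratio, across concentration and time.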
# [2] = test system: MDA-MB-468; assay: Antiproliferative activity against human MDA-MB-468 cells assessed as inhibition of cell proliferation by MTT assay; format: functional; settings: read-out: LD50 (the source's name)
# How it was run: (§2)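 MTT proliferation assay; cells exposed to compounds across 0-50 μM; LD50 derived from dose-dependent survival. Triple-negative MDA-MB-468, MDA-MB-231 and 4T1, ER+/PR+ MCF-7, and non-cancerous lung fibroblast WI-38 tested.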
# [3] = test system: MCF7; assay: Antiproliferative activity against human MCF7 cells assessed as inhibition of cell proliferation by MTT assay; format: functional; settings: read-out: LD50 (the source's name); how it was run: as §2
# [4] = Cytotoxicity against human WI-38 cells assessed as inhibition of cell proliferation by MTT assay; format: cell-based; settings: read-out: LD50 (the source's name); how it was run: as §2
# [5] = Selectivity index, ratio of LD50 for human WI-38 cells to LD50 for human MDA-MB-468 cells assessed as inhibition of cell proliferation by MTT assay; format: toxicity; settings: WI-38 cells and MDA-MB-468 cells, read-out: Selectivity Index
# How it was run: (§3)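 MTT proliferation assay on cells treated with 0–50 μM. LD50 was derived for each cell line, and the selectivity index was calculated as WI-38 LD50 divided by cancer-cell LD50.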
# [6] = Selectivity index, ratio of LD50 for human WI-38 cells to LD50 for human MCF7 cells assessed as inhibition of cell proliferation by MTT assay; format: toxicity; settings: WI-38 cells and MCF7 cells, read-out: Selectivity Index; how it was run: as §3
# [7] = test system: 4T1; assay: Antiproliferative activity against mouse 4T1 cells assessed as inhibition of cell proliferation by MTT assay; format: functional; settings: read-out: LD50 (the source's name); how it was run: as §2
# [8] = Selectivity index, ratio of LD50 for human WI-38 cells to LD50 for mouse 4T1 cells assessed as inhibition of cell proliferation by MTT assay
# How it was run: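 Selectivity index computed as MTT-derived LD50 in non-cancerous WI-38 lung fibroblasts divided by LD50 in the cancer line (cells exposed to 0-50 μM).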
# [9] = test system: MDA-MB-231; assay: Antiproliferative activity against human MDA-MB-231 cells assessed as inhibition of cell proliferation by MTT assay; format: functional; settings: read-out: LD50 (the source's name); how it was run: as §2
# [10] = Selectivity index, ratio of LD50 for human WI-38 cells to LD50 for human MDA-MB-231 cells assessed as inhibition of cell proliferation by MTT assay; format: toxicity; settings: WI-38 cells and MDA-MB-231 cells, read-out: Selectivity Index
# [11] = test system: MDA-MB-468; assay: Induction of apoptosis in human MDA-MB-468 cells at 30 uM measured after 24 hrs by annexinV-FITC/propidium iodide staining based flow cytometry analysis relative to control; format: functional
# How it was run: (§4)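 Cells were treated with 0, 10, 20 and 30 μM for 24 h, then stained with Annexin V-FITC/PI. Apoptotic cells were quantified by flow cytometry from dot plots against untreated cells.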
# [12] = test system: MDA-MB-468; assay: Induction of apoptosis in human MDA-MB-468 cells measured after 24 hrs by annexinV-FITC/propidium iodide staining based flow cytometry analysis; format: functional, cell-based; settings: dose microM 10-30, time 24.0 hrs; how it was run: as §4
# [13] = test system: MCF7; assay: Induction of apoptosis in human MCF7 cells measured after 24 hrs by annexinV-FITC/propidium iodide staining based flow cytometry analysis; format: functional, cell-based; settings: dose microM 10-30, time 24.0 hrs; how it was run: as §4
# [14] = test system: MCF7; assay: Induction of apoptosis in human MCF7 cells at 30 uM measured after 24 hrs by annexinV-FITC/propidium iodide staining based flow cytometry analysis relative to control; format: functional; how it was run: as §4
# [15] = test system: WI-38; assay: Induction of apoptosis in human WI-38 cells at 10 to 30 uM measured after 24 hrs by annexinV-FITC/propidium iodide staining based flow cytometry analysis; format: cell-based; settings: wi-38, 24 h, dose 10-30 µM; how it was run: as §4
# [16] = test system: MDA-MB-468; assay: Induction of ROS generation in human MDA-MB-468 cells assessed as increase in fluorescence intensity after 12 hrs by DCFDA staining based microscopy analysis; format: functional, cell-based; settings: dose microM 10-30, time 12.0 hrs
# How it was run: (§5)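 Cells were exposed to 0, 10, 20 or 30 μM for 12 h, then stained with DCFDA (100 μM) for 30 min. Green fluorescence was imaged by microscopy and intensity was also read spectrophotometrically. Data are the mean of three experiments ±SD.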
# [17] = test system: MCF7; assay: Induction of ROS generation in human MCF7 cells assessed as increase in fluorescence intensity after 12 hrs by DCFDA staining based microscopy analysis; format: functional, cell-based; settings: dose microM 10-30, time 12.0 hrs; how it was run: as §5
# [18] = test system: MDA-MB-468; assay: Induction of ROS generation in human MDA-MB-468 cells assessed as increase in fluorescence intensity at 10 to 30 uM after 12 hrs in presence of ROS scavenger NAC by DCFDA staining based microscopy analysis; format: functional, cell-based; settings: dose microM 10-30, time 12.0 hrs
# How it was run: (§6)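 Cells were pre-treated with 10 mM N-acetyl cysteine (ROS scavenger), then given 10, 20 or 30 μM for 12 h. They were stained with 100 μM DCFDA for 30 min and read by fluorescence microscopy and spectrophotometric intensity. Three experiments, mean ±SD.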
# [19] = test system: MCF7; assay: Induction of ROS generation in human MCF7 cells assessed as increase in fluorescence intensity at 10 to 30 uM after 12 hrs in presence of ROS scavenger NAC by DCFDA staining based microscopy analysis; format: functional, cell-based; settings: dose microM 10-30, time 12.0 hrs; how it was run: as §6
# [20] = test system: WI-38; assay: Induction of ROS generation in human WI-38 cells assessed as increase in fluorescence intensity at 10 to 30 uM after 12 hrs by DCFDA staining based microscopy analysis; format: cell-based; settings: wi-38, 12 h, dose 10-30 µM; how it was run: as §5
# [21] = test system: MDA-MB-468; assay: Induction of mitochondrial membrane potential loss in human MDA-MB-468 cells at 10 to 30 uM by JC-1 staining based analysis; format: functional, cell-based; settings: dose microM 10-30, TDE = time-dependent effect; how it was run: as §1
# [22] = test system: MCF7; assay: Induction of mitochondrial membrane potential loss in human MCF7 cells at 10 to 30 uM by JC-1 staining based analysis; format: functional, cell-based; settings: dose microM 10-30, TDE = time-dependent effect; how it was run: as §1
# [23] = test system: MCF7; assay: Induction of mitochondrial membrane potential loss in human MCF7 cells by JC-1 staining based analysis; format: functional, cell-based; settings: dose microM 10-30; how it was run: as §1
# [24] = test system: WI-38; assay: Induction of mitochondrial membrane potential loss in human WI-38 cells at 10 to 30 uM by JC-1 staining based analysis; format: cell-based; settings: wi-38, 30 µM, dose 10-30 µM; how it was run: as §1
# [25] = test system: MDA-MB-468; assay: Induction of apoptosis in human MDA-MB-468 cells assessed as increase in p53 expression at 10 to 30 uM by Western blot analysis; format: functional, cell-based; settings: dose microM 10-30
# How it was run: (§7)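 MDA-MB-468 cells were treated with 10, 20 and 30 μM. Bcl2, Bax, cleaved caspase-3, p53 and pBad were probed by Western blot, and band expression was quantified.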
# [26] = test system: MDA-MB-468; assay: Induction of mitochondrial ROS production in human MDA-MB-468 cells at 10 to 30 uM by MitoSox red dye based spectrofluorimetric analysis; format: functional, cell-based; settings: dose microM 10-30
# How it was run: (§8)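 Cells were treated at 10, 20 and 30 μM and stained with MitoSOX Red. Red fluorescence from oxidized product was imaged and its intensity measured spectroscopically. Mean of three experiments ±SD.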
# [27] = test system: MCF7; assay: Induction of mitochondrial ROS production in human MCF7 cells at 10 to 30 uM by MitoSox red dye based spectrofluorimetric analysis; format: functional, cell-based; settings: dose microM 10-30; how it was run: as §8
# [28] = test system: MDA-MB-468; assay: Induction of DNA damage in human MDA-MB-468 cells assessed as tail length at 20 uM measured after 24 hrs by comet assay; format: functional
# How it was run: (§9)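 Cells given 0, 10, 20 and 30 μM; DNA strand breaks were assessed by single-cell gel electrophoresis (comet assay). Fragmented DNA migrates toward the anode, and tail length was measured against untreated cells.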
# [29] = test system: MDA-MB-468; assay: Induction of DNA damage in human MDA-MB-468 cells assessed as tail length at 30 uM measured after 24 hrs by comet assay; format: functional; how it was run: as §9
# [30] = test system: MDA-MB-468; assay: Induction of apoptosis in human MDA-MB-468 cells assessed as increase in BAX/Bcl2 expression ratio at 10 to 30 uM by Western blot analysis; format: functional, cell-based; settings: dose microM 10-30; how it was run: as §7
# [31] = test system: MDA-MB-468; assay: Induction of apoptosis in human MDA-MB-468 cells assessed as decrease in Bcl2 expression at 10 to 30 uM by Western blot analysis; format: functional, cell-based; settings: dose microM 10-30; how it was run: as §7
# [32] = test system: MDA-MB-468; assay: Induction of apoptosis in human MDA-MB-468 cells assessed as decrease in pBad expression at 10 to 30 uM by Western blot analysis; format: functional, cell-based; settings: dose microM 10-30; how it was run: as §7
# [33] = test system: MDA-MB-468; assay: Induction of apoptosis in human MDA-MB-468 cells assessed as activation of caspase-3 cleavage at 10 to 30 uM by Western blot analysis; format: functional, cell-based; settings: dose microM 10-30; how it was run: as §7
# [34] = test system: MDA-MB-468; assay: Induction of apoptosis in human MDA-MB-468 cells assessed as increase in cleaved caspase-3 expression at 10 to 30 uM in presence of pan-caspase inhibitor z-VAD-FMK by Western blot analysis; format: functional, cell-based; settings: dose microM 10-30
# How it was run: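 MDA-MB-468 cells were exposed to the caspase inhibitor Z-VAD-FMK, then treated with 10, 20 or 30 μM. Cleaved caspase-3 was detected by Western blot and quantified.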
# [35] = test system: WI-38; assay: Induction of apoptosis in human WI-38 cells assessed as increase in cleaved caspase-3 expression at 10 to 30 uM by Western blot analysis; format: cell-based; settings: wi-38, 30 µM, dose 10-30 µM
compound,measurement,setting,value
Cc1ccc(C(=O)[C@@H]2Cc3c(ccc4ccccc34)O2)cc1,Activity,[1],Dose-dependent effect
same,CC50,[2],15 µM
same,CC50,[3],17 µM
same,CC50,[4],58 µM
same,selectivity ratio,[5],3.87
same,selectivity ratio,[6],3.41
same,CC50,[7],21 µM
same,Selectivity Index,[8],2.76
same,CC50,[9],19 µM
same,selectivity ratio,[10],3.05
same,Activity,[11],69%
same,Activity,[12],Dose-dependent effect
same,Activity,[13],Dose-dependent effect
same,Activity,[14],61%
same,Activity,[15],Non-Toxic
same,Activity,[16],Dose-dependent effect
same,Activity,[17],Dose-dependent effect
same,Activity,[18],inactive
same,Activity,[19],inactive
same,Activity,[20],Non-Toxic
same,Activity,[21],Tde
same,Activity,[22],Tde
same,Activity,[23],Dose-dependent effect
same,Activity,[24],Non-Toxic
same,Activity,[25],Active
same,Activity,[26],Active
same,Activity,[27],Active
same,Activity,[28],32 µm
same,Activity,[29],63 µm
same,Activity,[30],Active
same,Activity,[31],Active
same,Activity,[32],Active
same,Activity,[33],Active
same,Activity,[34],inactive
same,Activity,[35],Non-Toxic
